Test results published in ChEMBL document CHEMBL3860048 (J Med Chem, 2016).
Calls of active or inactive are those of the source. The rule behind the calls is not given here. Where a SMILES comes first, the peptide text is derived from it. [ ]: non-standard residue; d: D form. Phe(4-Cl) = N[C@@H](Cc1ccc(Cl)cc1)C(=O)O; Phe(3-F) = N[C@@H](Cc1cccc(F)c1)C(=O)O; Phe(2-F) = N[C@@H](Cc1ccccc1F)C(=O)O; Arg(Me) = CNC(=N)NCCC[C@H](N)C(=O)O; Pip = O=C(O)[C@@H]1CCCCN1; NMeA = CN[C@@H](C)C(=O)O; Thz = O=C(O)[C@@H]1CSCN1; dNMeA = CN[C@H](C)C(=O)O; 2Abz = Nc1ccccc1C(=O)O; Aib = CC(C)(N)C(=O)O; azaGly = NNC(=O)O; βAla = NCCC(=O)O; Sar = CNCC(=O)O

Columns and labels:
[1] = target: KiSS-1 receptor (Rattus norvegicus, UniProt Q924U1); experiment: Agonist activity at rat KISS1R expressed in CHO/dhfr cells assessed as increase in intracellular Ca2+ levels measured for 180 secs by Fluo 3-AM dye based FLIPR assay; type: functional, cell-based
[2] = target: KiSS-1 receptor (Homo sapiens, UniProt Q969F8); experiment: Agonist activity at human KISS1R expressed in CHO/dhfr cells assessed as increase in intracellular Ca2+ levels measured for 180 secs by Fluo 3-AM dye based FLIPR assay; type: functional, cell-based
How it was run: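 CHO cells expressing human KISS1R; FLIPR recording of ligand-induced [Ca2+]i rise over time. Maximum response taken and expressed as percent of the response to a maximal concentration of metastin(45-54). EC50 = concentration giving half-maximal mobilization, from nonlinear regression of smoothed data. Reported as ratio to the metastin(45-54) EC50.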

[3] = system: Rattus norvegicus; experiment: Inhibition of testosterone levels in CD(SD) rat assessed as plasma testosterone level <0.04 ng/ml at 0.03 nmol/hr, sc administered continuously for 6 days through alzet osmotic pump measured after 6 days by radio-immunoassay; type: functional, organism-based

Sequence of KiSS-1 receptor (Homo sapiens, UniProt Q969F8) (Q969F8 whole entry): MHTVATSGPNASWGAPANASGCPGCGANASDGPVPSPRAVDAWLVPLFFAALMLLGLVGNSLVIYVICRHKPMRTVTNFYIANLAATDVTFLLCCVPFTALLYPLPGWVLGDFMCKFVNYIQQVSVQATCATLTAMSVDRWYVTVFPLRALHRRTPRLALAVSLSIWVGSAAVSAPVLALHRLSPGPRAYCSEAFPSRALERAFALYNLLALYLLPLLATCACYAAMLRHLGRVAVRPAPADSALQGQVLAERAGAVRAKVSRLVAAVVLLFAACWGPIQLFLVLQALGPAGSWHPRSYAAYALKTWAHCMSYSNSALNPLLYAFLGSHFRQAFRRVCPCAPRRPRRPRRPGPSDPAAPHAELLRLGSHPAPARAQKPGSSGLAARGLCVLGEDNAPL
Sequence of KiSS-1 receptor (Rattus norvegicus, UniProt Q924U1) (Q924U1 whole entry): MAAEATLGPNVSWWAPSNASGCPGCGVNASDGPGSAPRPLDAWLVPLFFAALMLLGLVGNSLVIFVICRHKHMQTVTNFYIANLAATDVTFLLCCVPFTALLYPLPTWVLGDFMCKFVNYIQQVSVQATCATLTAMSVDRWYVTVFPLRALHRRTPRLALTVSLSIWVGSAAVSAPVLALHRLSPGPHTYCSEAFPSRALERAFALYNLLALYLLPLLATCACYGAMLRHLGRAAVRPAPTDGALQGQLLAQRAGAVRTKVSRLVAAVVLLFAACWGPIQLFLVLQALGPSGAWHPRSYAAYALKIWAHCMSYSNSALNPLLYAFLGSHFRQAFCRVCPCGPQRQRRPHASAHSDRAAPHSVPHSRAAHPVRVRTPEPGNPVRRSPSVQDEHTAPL

CNC(=N)NCCC[C@H](NC(=O)[C@H](CC(C)C)NC(=O)NNC(=O)[C@H](Cc1ccccc1)NC(=O)[C@@H](NC(=O)[C@H](CC(N)=O)NC(=O)[C@@H](C)NC(=O)[C@@H](Cc1ccc(O)cc1)NC(C)=O)[C@@H](C)O)C(=O)N[C@@H](Cc1c[nH]c2ccccc12)C(N)=O
EC50 [1]: 16 nM | EC50 [2]: 2.7 nM

CNC(=N)NCCC[C@H](NC(=O)[C@H](CC(C)C)NC(=O)NNC(=O)[C@H](Cc1ccccc1)NC(=O)[C@@H](NC(=O)[C@H](CC(N)=O)NC(=O)[C@H](C)NC(=O)[C@@H](Cc1ccc(O)cc1)NC(C)=O)[C@@H](C)O)C(=O)N[C@@H](Cc1c[nH]c2ccccc12)C(N)=O
EC50 [1]: 6 nM | EC50 [2]: 1.2 nM

CNC(=N)NCCC[C@H](NC(=O)[C@H](CC(C)C)NC(=O)NNC(=O)[C@H](Cc1ccccc1)NC(=O)[C@@H](NC(=O)[C@H](CC(N)=O)NC(=O)C1CN(C(=O)[C@@H](Cc2ccc(O)cc2)NC(C)=O)C1)[C@@H](C)O)C(=O)N[C@@H](Cc1c[nH]c2ccccc12)C(N)=O
EC50 [1]: 15 nM | EC50 [2]: 2.3 nM

CNC(=N)NCCC[C@H](NC(=O)[C@H](CC(C)C)NC(=O)NNC(=O)[C@H](Cc1ccccc1)NC(=O)[C@@H](NC(=O)[C@H](CC(N)=O)NC(=O)[C@H](CCCCN)NC(=O)[C@@H](Cc1ccc(O)cc1)NC(C)=O)[C@@H](C)O)C(=O)N[C@@H](Cc1c[nH]c2ccccc12)C(N)=O
inhibition [3]: Active | EC50 [1]: 6.8 nM | EC50 [2]: 1.6 nM

CNC(=N)NCCC[C@H](NC(=O)[C@H](CC(C)C)NC(=O)NNC(=O)[C@H](Cc1ccc(F)cc1)NC(=O)[C@@H](NC(=O)[C@H](CC(N)=O)NC(=O)[C@@H](Cc1c[nH]c2ccccc12)NC(=O)[C@@H](Cc1ccc(O)cc1)NC(C)=O)[C@@H](C)O)C(=O)N[C@@H](Cc1c[nH]c2ccccc12)C(N)=O
inhibition [3]: Active | EC50 [1]: 4.7 nM | EC50 [2]: 1.9 nM

CNC(=N)NCCC[C@H](NC(=O)[C@H](CC(C)C)NC(=O)NNC(=O)[C@H](Cc1ccccc1)NC(=O)[C@@H](NC(=O)[C@H](CC(N)=O)NC(=O)[C@H](CCC(=O)O)NC(=O)[C@@H](Cc1ccc(O)cc1)NC(C)=O)[C@@H](C)O)C(=O)N[C@@H](Cc1c[nH]c2ccccc12)C(N)=O
inhibition [3]: Active | EC50 [1]: 11 nM | EC50 [2]: 2.8 nM

CNC(=N)NCCC[C@H](NC(=O)[C@H](CC(C)C)NC(=O)NNC(=O)[C@H](Cc1ccccc1)NC(=O)[C@@H](NC(=O)[C@H](CC(N)=O)NC(=O)[C@@H]1Cc2ccccc2CN1C(=O)[C@@H](Cc1ccc(O)cc1)NC(C)=O)[C@@H](C)O)C(=O)N[C@@H](Cc1c[nH]c2ccccc12)C(N)=O
EC50 [1]: 7 nM | EC50 [2]: 0.49 nM

CNC(=N)NCCC[C@H](NC(=O)[C@H](CC(C)C)NC(=O)NNC(=O)[C@H](Cc1ccccc1)NC(=O)[C@@H](NC(=O)[C@H](CC(N)=O)NC(=O)[C@H]1CCCN1C(=O)[C@@H](Cc1ccc(O)cc1)NC(C)=O)[C@@H](C)O)C(=O)N[C@@H](Cc1c[nH]c2ccccc12)C(N)=O
EC50 [1]: 110 nM | EC50 [2]: 5.8 nM

CNC(=N)NCCC[C@H](NC(=O)[C@H](CC(C)C)NC(=O)NNC(=O)[C@H](Cc1ccccc1)NC(=O)[C@@H](NC(=O)[C@H](CC(N)=O)NC(=O)[C@@H](CC(C)C)NC(=O)[C@@H](Cc1ccc(O)cc1)NC(C)=O)[C@@H](C)O)C(=O)N[C@@H](Cc1c[nH]c2ccccc12)C(N)=O
inhibition [3]: Active | EC50 [1]: 12 nM | EC50 [2]: 2 nM

CNC(=N)NCCC[C@H](NC(=O)[C@H](CC(C)C)NC(=O)NNC(=O)[C@H](Cc1ccccc1)NC(=O)[C@@H](NC(=O)[C@H](CC(N)=O)NC(=O)[C@H]1CCCN(C(=O)[C@@H](Cc2ccc(O)cc2)NC(C)=O)C1)[C@@H](C)O)C(=O)N[C@@H](Cc1c[nH]c2ccccc12)C(N)=O
EC50 [1]: 45 nM | EC50 [2]: 5.5 nM

CNC(=N)NCCC[C@H](NC(=O)[C@H](CC(C)C)NC(=O)NNC(=O)[C@H](Cc1cccc(F)c1)NC(=O)[C@@H](NC(=O)[C@H](CC(N)=O)NC(=O)CNC(=O)[C@@H](Cc1ccc(O)cc1)NC(C)=O)[C@@H](C)O)C(=O)N[C@@H](Cc1c[nH]c2ccccc12)C(N)=O (Ac-[dY]GNT[Phe(3-F)][azaGly]L[Arg(Me)]W-NH2)
EC50 [1]: 7.4 nM | EC50 [2]: 1.1 nM

CNC(=N)NCCC[C@H](NC(=O)[C@H](CC(C)C)NC(=O)NNC(=O)[C@H](Cc1cccc(F)c1)NC(=O)[C@@H](NC(=O)[C@H](CC(N)=O)NC(=O)[C@H](Cc1c[nH]c2ccccc12)NC(=O)[C@@H](Cc1ccc(O)cc1)NC(C)=O)[C@@H](C)O)C(=O)N[C@@H](Cc1c[nH]c2ccccc12)C(N)=O (Ac-[dY]WNT[Phe(3-F)][azaGly]L[Arg(Me)]W-NH2)
EC50 [1]: 1.2 nM | EC50 [2]: 0.073 nM

CNC(=N)NCCC[C@H](NC(=O)[C@H](CC(C)C)NC(=O)NNC(=O)[C@H](Cc1ccccc1)NC(=O)[C@@H](NC(=O)[C@H](CC(N)=O)NC(=O)c1ccccc1NC(=O)[C@@H](Cc1ccc(O)cc1)NC(C)=O)[C@@H](C)O)C(=O)N[C@@H](Cc1c[nH]c2ccccc12)C(N)=O (Ac-[dY][2Abz]NTF[azaGly]L[Arg(Me)]W-NH2)
EC50 [1]: 47 nM | EC50 [2]: 5.2 nM

CNC(=N)NCCC[C@H](NC(=O)[C@H](CC(C)C)NC(=O)NNC(=O)[C@H](Cc1cccc(F)c1)NC(=O)[C@@H](NC(=O)[C@H](CC(N)=O)NC(=O)C(C)(C)NC(=O)[C@@H](Cc1ccc(O)cc1)NC(C)=O)[C@@H](C)O)C(=O)N[C@@H](Cc1c[nH]c2ccccc12)C(N)=O (Ac-[dY][Aib]NT[Phe(3-F)][azaGly]L[Arg(Me)]W-NH2)
EC50 [1]: 7 nM | EC50 [2]: 1.2 nM

CNC(=N)NCCC[C@H](NC(=O)[C@H](CC(C)C)NC(=O)NNC(=O)[C@H](Cc1ccccc1)NC(=O)[C@@H](NC(=O)[C@H](CC(N)=O)NC(=O)[C@H](C)N(C)C(=O)[C@@H](Cc1ccc(O)cc1)NC(C)=O)[C@@H](C)O)C(=O)N[C@@H](Cc1c[nH]c2ccccc12)C(N)=O (Ac-[dY][NMeA]NTF[azaGly]L[Arg(Me)]W-NH2)
EC50 [1]: 43 nM | EC50 [2]: 4.4 nM

CNC(=N)NCCC[C@H](NC(=O)[C@H](CC(C)C)NC(=O)NNC(=O)[C@H](Cc1ccccc1)NC(=O)[C@@H](NC(=O)[C@H](CC(N)=O)NC(=O)[C@@H]1CCCCN1C(=O)[C@@H](Cc1ccc(O)cc1)NC(C)=O)[C@@H](C)O)C(=O)N[C@@H](Cc1c[nH]c2ccccc12)C(N)=O (Ac-[dY][Pip]NTF[azaGly]L[Arg(Me)]W-NH2)
EC50 [1]: 17 nM | EC50 [2]: 2.8 nM

CNC(=N)NCCC[C@H](NC(=O)[C@H](CC(C)C)NC(=O)NNC(=O)[C@H](Cc1ccccc1)NC(=O)[C@@H](NC(=O)[C@H](CC(N)=O)NC(=O)CN(C)C(=O)[C@@H](Cc1ccc(O)cc1)NC(C)=O)[C@@H](C)O)C(=O)N[C@@H](Cc1c[nH]c2ccccc12)C(N)=O (Ac-[dY][Sar]NTF[azaGly]L[Arg(Me)]W-NH2)
EC50 [1]: 20 nM | EC50 [2]: 4.9 nM

CNC(=N)NCCC[C@H](NC(=O)[C@H](CC(C)C)NC(=O)NNC(=O)[C@H](Cc1ccccc1)NC(=O)[C@@H](NC(=O)[C@H](CC(N)=O)NC(=O)[C@@H]1CSCN1C(=O)[C@@H](Cc1ccc(O)cc1)NC(C)=O)[C@@H](C)O)C(=O)N[C@@H](Cc1c[nH]c2ccccc12)C(N)=O (Ac-[dY][Thz]NTF[azaGly]L[Arg(Me)]W-NH2)
EC50 [1]: 23 nM | EC50 [2]: 2.3 nM

CNC(=N)NCCC[C@H](NC(=O)[C@H](CC(C)C)NC(=O)NNC(=O)[C@H](Cc1ccccc1)NC(=O)[C@@H](NC(=O)[C@H](CC(N)=O)NC(=O)[C@@H](C)N(C)C(=O)[C@@H](Cc1ccc(O)cc1)NC(C)=O)[C@@H](C)O)C(=O)N[C@@H](Cc1c[nH]c2ccccc12)C(N)=O (Ac-[dY][dNMeA]NTF[azaGly]L[Arg(Me)]W-NH2)
EC50 [1]: 7.3 nM | EC50 [2]: 1.8 nM

CNC(=N)NCCC[C@H](NC(=O)[C@H](CC(C)C)NC(=O)NNC(=O)[C@H](Cc1ccccc1F)NC(=O)[C@@H](NC(=O)[C@H](CC(N)=O)NC(=O)[C@@H](Cc1c[nH]c2ccccc12)NC(=O)[C@@H](Cc1ccc(O)cc1)NC(C)=O)[C@@H](C)O)C(=O)N[C@@H](Cc1c[nH]c2ccccc12)C(N)=O (Ac-[dY][dW]NT[Phe(2-F)][azaGly]L[Arg(Me)]W-NH2)
EC50 [1]: 1.8 nM | EC50 [2]: 0.65 nM

CNC(=N)NCCC[C@H](NC(=O)[C@H](CC(C)C)NC(=O)NNC(=O)[C@H](Cc1cccc(F)c1)NC(=O)[C@@H](NC(=O)[C@H](CC(N)=O)NC(=O)[C@@H](Cc1c[nH]c2ccccc12)NC(=O)[C@@H](Cc1ccc(O)cc1)NC(C)=O)[C@@H](C)O)C(=O)N[C@@H](Cc1c[nH]c2ccccc12)C(N)=O (Ac-[dY][dW]NT[Phe(3-F)][azaGly]L[Arg(Me)]W-NH2)
EC50 [1]: 4.8 nM | EC50 [2]: 1.4 nM

CNC(=N)NCCC[C@H](NC(=O)[C@H](CC(C)C)NC(=O)NNC(=O)[C@H](Cc1ccc(Cl)cc1)NC(=O)[C@@H](NC(=O)[C@H](CC(N)=O)NC(=O)[C@@H](Cc1c[nH]c2ccccc12)NC(=O)[C@@H](Cc1ccc(O)cc1)NC(C)=O)[C@@H](C)O)C(=O)N[C@@H](Cc1c[nH]c2ccccc12)C(N)=O (Ac-[dY][dW]NT[Phe(4-Cl)][azaGly]L[Arg(Me)]W-NH2)
EC50 [1]: 2.8 nM | EC50 [2]: 0.56 nM

CNC(=N)NCCC[C@H](NC(=O)[C@H](CC(C)C)NC(=O)NNC(=O)[C@H](Cc1ccccc1)NC(=O)[C@@H](NC(=O)[C@H](CC(N)=O)NC(=O)CCNC(=O)[C@@H](Cc1ccc(O)cc1)NC(C)=O)[C@@H](C)O)C(=O)N[C@@H](Cc1c[nH]c2ccccc12)C(N)=O (Ac-[dY][βAla]NTF[azaGly]L[Arg(Me)]W-NH2)
EC50 [1]: 11 nM | EC50 [2]: 3.3 nM
